Laboratory results from ChEMBL document CHEMBL3792321, “Potentiation of Francisella Resistance to Conventional Antibiotics through Small Molecule Adjuvants” (Medchemcomm, 2016).
Values after ≈ are worked out from the molar mass of the structure shown. Active and inactive are the calls of the source. The calls are words filed in the database; no cut-off is given here.

Experiments:
[1] = Effect on growth of Francisella philomiragia ATCC 25015 after 48 hrs
In short: (§1)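 Cultures grown 24 h were diluted to 5 × 10^5 CFU/mL in CAMHB with 2% IsoVitaleX (F. philomiragia) or TSB-C (F. novicida). Compound came from a 100 mM DMSO stock, starting at 200 µM, in twofold serial dilutions over 12 wells. Plates were incubated stationary at 37°C for 48 h. MIC was the lowest concentration with no bacterial growth.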

[2] = Potentiation of streptomycin-induced antibacterial activity against Francisella philomiragia ATCC 25015 assessed as MIC of streptomycin at 50 uM after 48 hrs (reference value: 4 ug/ml); assay type: functional; settings: ATCC 25015, 48 h
In short: (§2)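 Inocula were 5 × 10^5 CFU/mL in CAMHB with 2% IsoVitaleX (F. philomiragia) or TSB-C (F. novicida). Adjuvant from a 100 mM DMSO stock was held at one fixed concentration; the control had no adjuvant. Antibiotic started at 2–2,048 µg/mL in twofold serial dilutions. Incubation was stationary at 37°C for 48 h. Antibiotic MIC was the lowest concentration with no growth, compared with and without adjuvant.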

[3] = Potentiation of gentamicin-induced antibacterial activity against Francisella philomiragia ATCC 25015 assessed as MIC of gentamicin at 50 uM after 48 hrs (reference value: 0.5 ug/ml); assay type: functional; settings: ATCC 25015, 48 h; in short: as §2
[4] = Potentiation of azithromycin-induced antibacterial activity against Francisella philomiragia ATCC 25015 assessed as MIC of azithromycin at 50 uM after 48 hrs (reference value: 4 ug/ml); assay type: functional; settings: ATCC 25015, 48 h; in short: as §2
[5] = microbe, parasite or virus in culture; assay type: functional; settings: Francisella philomiragia, ATCC 25015, 48 h
[6] = Potentiation of colistin-induced antibacterial activity against Francisella philomiragia ATCC 25015 assessed as MIC of colistin at 50 uM after 48 hrs (reference value: 256 ug/ml); assay type: functional; settings: ATCC 25015, 48 h; in short: as §2
[7] = Potentiation of FR900098-induced antibacterial activity against Francisella philomiragia ATCC 25015 assessed as reduction of FR900098 MIC at 50 uM after 48 hrs relative to control; assay type: functional; in short: as §2
[8] = Effect on growth of Francisella novicida U112 after 48 hrs; settings: francisella tularensis subsp. novicida u112, 48 h; in short: as §1
[9] = Potentiation of gentamicin-induced antibacterial activity against Francisella novicida U112 assessed as MIC of gentamicin at 50 uM after 48 hrs (reference value: 1 ug/ml); assay type: functional, Francisella tularensis subsp. novicida U112; settings: Francisella tularensis; in short: as §2
[10] = Potentiation of azithromycin-induced antibacterial activity against Francisella novicida U112 assessed as MIC of azithromycin at 50 uM after 48 hrs (reference value: 2 ug/ml); assay type: functional, Francisella tularensis subsp. novicida U112; settings: Francisella tularensis; in short: as §2
[11] = microbe, parasite or virus in culture; assay type: functional, Francisella tularensis subsp. novicida U112; settings: Francisella tularensis, 48 h
[12] = Effect on growth of Francisella philomiragia ATCC 25015 assessed as growth delay at 50 uM after 8 to 12 hrs by time kill assay
In short: (§3)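 F. philomiragia from 24 h CAMHB/2% IsoVitaleX cultures was inoculated to 5 × 10^5 CFU/mL, with compound or as an untreated control. Tubes were shaken at 37°C. Samples taken at 8, 12, 16, 20 and 24 h were serially diluted and plated on cysteine heart agar with 5% rabbit blood. Plates were incubated at 37°C for 24–36 h, and CFU were counted.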

[13] = Effect on growth of Francisella philomiragia ATCC 25015 at 50 uM after 16 hrs by time kill assay; in short: as §3
[14] = Potentiation of colistin-induced antibacterial activity against Francisella novicida U112 assessed as reduction of colistin MIC at 50 uM after 48 hrs relative to control; assay type: functional, Francisella tularensis subsp. novicida U112; in short: as §2
[15] = Potentiation of colistin-induced antibacterial activity against Francisella novicida U112 assessed as reduction of colistin MIC at 100 uM after 48 hrs; assay type: functional, Francisella tularensis subsp. novicida U112; in short: as §2
[16] = Potentiation of colistin-induced antibacterial activity against Francisella philomiragia ATCC 25015 assessed as reduction of colistin MIC at 50 uM after 48 hrs relative to control; assay type: functional; in short: as §2
[17] = Potentiation of azithromycin-induced antibacterial activity against Francisella philomiragia ATCC 25015 assessed as reduction of azithromycin MIC at 50 uM after 48 hrs relative to control; assay type: functional; in short: as §2
[18] = system: Francisella tularensis subsp. novicida U112; experiment: Potentiation of azithromycin-induced antibacterial activity against Francisella novicida U112 assessed as reduction of azithromycin MIC at 50 uM after 48 hrs relative to control; assay type: functional; in short: as §2
[19] = Potentiation of gentamicin-induced antibacterial activity against Francisella philomiragia ATCC 25015 assessed as reduction of gentamicin MIC at 50 uM after 48 hrs relative to control; assay type: functional; in short: as §2
[20] = Potentiation of streptomycin-induced antibacterial activity against Francisella philomiragia ATCC 25015 assessed as reduction of streptomycin MIC at 50 uM after 48 hrs relative to control; assay type: functional; in short: as §2

Structure (SMILES) | MIC [1] [µM] | MIC [2] [µg/mL] | MIC [3] [µg/mL] | MIC [4] [µg/mL] | MIC [5] [µg/mL] | MIC [6] [µg/mL] | fold change (FC) [7] | MIC [8] [µg/mL] | MIC [9] [µg/mL] | MIC [10] [µg/mL] | MIC [11] [µg/mL] | Activity [12] | Activity [13] | fold change (FC) [14] | fold change (FC) [15] | fold change (FC) [16] | fold change (FC) [17] | Activity [18] | fold change (FC) [19] | fold change (FC) [20]
CCCCCc1ccc(C2=NCCO2)cc1 | 200 (≈ 43.5 µg/mL) | 8 | 1 | 2 | < 64 | 512 | 16 |  |  |  |  |  |  |  |  |  |  |  |  | 
CCCCc1ccc(C(=O)NCCc2c[nH]c3ccccc23)cc1 | > 200 | 4 | 0.25 | 0.5 | 1020 (≈ 3.2 mM) | 8 |  | > 200 | 4 | 1 | 512 (≈ 1.6 mM) | Toxic | Non-toxic | 2 | 16 |  |  |  |  | 
CCCCc1ccc(C(=O)NCCCc2c[nH]c3ccccc23)cc1 | > 200 | 4 | 0.25 | 2 |  | 64 |  |  |  |  |  |  |  |  |  | 4 |  |  |  | 
CCSC(=O)N1CCc2ccccc21 | > 200 | 4 | 0.5 | 0.5 | 1020 (≈ 4.94 mM) | 256 |  | > 200 | 4 | 0.125 | 1020 (≈ 4.94 mM) |  |  |  |  |  | 8 | Active |  | 
Cc1cc2nc(N)[nH]c2cc1C | > 200 | 1 | 0.125 | 4 | 1020 (≈ 6.35 mM) | 32 |  | > 200 | 1 | 2 | 1020 (≈ 6.35 mM) |  |  |  |  |  |  |  | 4 | 4
